Results pooled from the literature.
Lines come from different studies, so protocols differ.
Read-out: cell growth or viability

`C[C@H](Nc1ccc2c(c1)OCCn1cc(N3C(=O)OC[C@H]3C(F)F)nc1-2)C(N)=O` gave an EC50 of 0.158 µM (AGS; ATP luminescence; 5 days).
With `CCCCCCCCCCCCCCCCCCOc1ccc(CC(=O)OCCC[N+](C)(C)C)cc1` the inhibition was 3.92% (EKVX; SRB; 10 µM).
`COc1ccc2/c(=N/c3ccccc3NC(=O)[C@H](C)N)cc(-c3ccc4c(c3)OCCO4)oc2c1` has an inhibition of 16.5% (HCT-116; CCK-8; 1 µM).
`CCCCCCCCCCCCCCCCCCOc1cccc(CC(=O)OCC[N+]2(C)CCCC2)c1` gave an inhibition of 1.14% (EKVX; SRB; 10 µM).
With `O=C(Nc1ccc(Cl)cc1)Nc1ccc(-c2cn(Cc3ccc(Cl)cc3)nn2)cc1` the viability was 86% (PC-9; CCK-8; 20 µM, 72 h).
With `Cc1ccccc1Cn1cc(-c2cccc(NC(=O)Nc3ccc(F)cc3)c2)nn1` the viability was 123% (PC-9; CCK-8; 50 µM, 72 h).
`CCCCCCCCCCCCCCCCCCOc1ccccc1CC(=O)OCC[N+]1(C)CCCC1` has an inhibition of 46.1% (EKVX; SRB; 10 µM).
With `O=C(Nc1ccc(Cl)cc1)Nc1ccc(-c2cn(Cc3cccc(Cl)c3)nn2)cc1` the viability was 72.1% (PC-9; CCK-8; 20 µM, 72 h).
For `O=C(Nc1ccc(Cl)cc1)Nc1nc2cc(-c3ccc4ncn(Cc5ccccc5)c(=O)c4c3)ccc2s1`, the IC50 was over 20 µM (PC-9; MTT; 72 h).
The viability of `COc1ccc(NC(=O)Nc2cccc(-c3cn(Cc4ccc(Br)cc4)nn3)c2)cc1` is reported as 141% (PC-9; CCK-8; 20 µM, 72 h).
`O=C(NCc1cn(Cc2ccc(Cl)cc2)nn1)Nc1ccc(Cl)cc1` gave a viability of 81.7% (PC-9; CCK-8; 50 µM, 72 h).
`CC(C)NC(=O)Nc1nc2cc(-c3ccc4ncn(Cc5ccccc5)c(=O)c4c3)ccc2s1` has an IC50 of over 20 µM (PC-9; MTT; 72 h).
The viability of `O=C(Nc1ccc(Cl)cc1)Nc1cccc(-c2cn(Cc3ccc(Cl)cc3)nn2)c1` is reported as 110% (PC-9; CCK-8; 50 µM, 72 h).
For `O=C(Nc1cc(C(F)(F)F)cc(C(F)(F)F)c1)Nc1nc2cc(-c3ccc4ncn(Cc5ccccc5)c(=O)c4c3)ccc2s1`, the IC50 was over 20 µM (PC-9; MTT; 72 h).
For `O=C(Nc1ccc(Cl)cc1)Nc1cccc(-c2cn(Cc3cccc(Br)c3)nn2)c1`, the viability was 92.9% (PC-9; CCK-8; 50 µM, 72 h).
With `Cc1nc(Nc2ncc(C(=O)Nc3c(C)cccc3Cl)s2)cc(N2CC[C@H](O)C2)n1` the inhibition was -2% (Raji; ATP luminescence; 10 µM, 72 h).
The inhibition of `Nc1nc2ccc(-c3c/c(=N\c4ccccc4NC(=O)C4CCNC4)c4ccccc4o3)cc2o1` (centres unmarked) is reported as 62.6% (HCT-116; CCK-8; 1 µM).
`O=C(Nc1cccc(F)c1)Nc1nc2cc(-c3ccc4ncn(Cc5ccccc5)c(=O)c4c3)ccc2s1` gave an IC50 of over 20 µM (PC-9; MTT; 72 h).
With `CCCCCCCCCCCCCCCCCCOc1ccccc1CC(=O)OCC[N+]1(C)CCCCC1` the inhibition was 36.9% (EKVX; SRB; 10 µM).
`NCCC(=O)Nc1ccccc1/N=c1\cc(-c2ccc3nc(N)oc3c2)oc2ccc(O)cc12` gave an inhibition of 15% (HCT-116; CCK-8; 1 µM).
`N#CCCN(C(=O)CCl)c1ccc2c(c1)OCCN2CC(=O)N1CCC(C(=O)Nc2ccc(C(=O)NCCCCCCC(=O)NO)cc2)CC1` gave an EC50 of over 50 µM (U-87 MG; MTT).
With `NCC(=O)Nc1ccccc1/N=c1\cc(-c2ccc3c(c2)OCO3)oc2c(N)cccc12` the inhibition was 14.3% (HCT-116; CCK-8; 1 µM).
The EC50 of `CCOc1ccc(-c2cc(C(=O)O)c(-c3ccc(Cl)cc3)o2)cc1` is reported as 78 µM (HCT-116; MTT; 48 h).
The IC50 of `O=C(Nc1cccc(F)c1)Nc1nc2cc(-c3ccc4ncn(CCN5CCOCC5)c(=O)c4c3)ccc2s1` is reported as over 20 µM (PC-9; MTT; 72 h).
For `COc1ccc(NC(=O)Nc2cccc(-c3cn(Cc4ccccc4C)nn3)c2)cc1`, the viability was 121% (PC-9; CCK-8; 20 µM, 72 h).
For `CCCCCCCCCCCCCCCCCCOc1cccc(CC(=O)OCCC[N+](C)(C)C)c1`, the inhibition was 4.64% (EKVX; SRB; 10 µM).
The inhibition of `CNCCC(=O)Nc1ccccc1/N=c1\cc(-c2ccc3nc(N)oc3c2)oc2ccccc12` is reported as 76.8% (HCT-116; CCK-8; 1 µM).
The cell death of `COc1ccc(C=NNC(=O)c2nc3ccccc3s2)cc1O` is reported as 33.5% (HCT-116; MTT; 100 µM, 48 h).
The inhibition of `Oc1cccc(-c2nc(N3CCOCC3)c3oc4ncccc4c3n2)c1` is reported as 12.5% (HCT-116; CCK-8; 1 µM).
The cell death of `COc1cc(C=NNC(=O)c2nc3ccccc3s2)ccc1O` is reported as 44.6% (HCT-116; MTT; 100 µM, 48 h).
The viability of `O=C(Nc1ccc(-c2cn(Cc3ccc(Br)cc3)nn2)cc1)Nc1ccccc1Br` is reported as 85% (PC-9; CCK-8; 20 µM, 72 h).
`O=C(Nc1ccc(F)cc1)Nc1nc2cc(-c3ccc4ncn(Cc5ccccc5)c(=O)c4c3)ccc2s1` gave an IC50 of 7.3 µM (PC-9; MTT; 72 h).
With `O=C(NCc1cn(Cc2ccc(Br)cc2)nn1)Nc1ccc(Cl)cc1` the viability was 179% (PC-9; CCK-8; 50 µM, 72 h).
`COc1ccc(NC(=O)NCc2cn(Cc3ccc(Br)cc3)nn2)cc1` gave a viability of 143% (PC-9; CCK-8; 50 µM, 72 h).
`CCCCCCCCCCCCCCCCCCOc1cccc(CC(=O)OCC[N+](CC)(CC)CC)c1` gave an inhibition of 22.3% (EKVX; SRB; 10 µM).
For `COc1ccc(NC(=O)Nc2ccc(-c3cn(Cc4cccc(Cl)c4)nn3)cc2)cc1`, the viability was 98.2% (PC-9; CCK-8; 20 µM, 72 h).
`CCCCCCCCCCCCCCCCCCOc1ccccc1CC(=O)OCCC[N+](C)(C)C` has an inhibition of 21% (EKVX; SRB; 10 µM).
For `COc1ccc(NC(=O)Nc2cccc(-c3cn(Cc4ccc(C)cc4)nn3)c2)cc1`, the viability was 159% (PC-9; CCK-8; 20 µM, 72 h).
`O=C(Nc1ccc(Cl)cc1)Nc1cccc(-c2cn(Cc3cccc(Cl)c3)nn2)c1` gave a viability of 118% (PC-9; CCK-8; 50 µM, 72 h).
For `C[C@H](N)C(=O)Nc1ccccc1/N=c1\cc(-c2ccc3c(c2)OCCO3)oc2c([N+](=O)[O-])cccc12`, the inhibition was 12.7% (HCT-116; CCK-8; 1 µM).
For `Cc1nc(NC(=O)N2CCC[C@H]2C(N)=O)sc1-c1ccnc(C(C)(C)C(F)(F)F)c1`, the EC50 was 1.5 µM (KYSE-510; ATP luminescence; 5 days).
`COc1ccc(NC(=O)Nc2cccc(-c3cn(Cc4cccc(Cl)c4)nn3)c2)cc1` gave a viability of 136% (PC-9; CCK-8; 50 µM, 72 h).
`COCCC(=O)Nc1ccccc1/N=c1\cc(-c2ccc3nc(N)oc3c2)oc2ccccc12` has an inhibition of 3.71% (HCT-116; CCK-8; 1 µM).
With `O=C(NCc1cn(Cc2cccc(Cl)c2)nn1)Nc1ccc(Cl)cc1` the viability was 90% (PC-9; CCK-8; 50 µM, 72 h).
